Reference: ChEMBL document CHEMBL3232911, “Imidazolylchromanones containing non-benzylic oxime ethers: synthesis and molecular modeling study of new azole antifungals selective against Cryptococcus gattii” (2014)

What was measured:
Candida albicans = experiment: Antifungal activity against Candida albicans assessed as total growth inhibition by micro-broth dilution method; type: functional
Summary of the method: (§1)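 Broth microdilution following CLSI methods for yeasts and filamentous fungi. Compounds dissolved in DMSO, serially diluted in growth medium, inoculum added, incubation at 35 °C. MIC taken as the lowest concentration giving total inhibition of fungal growth. Testing done in triplicate.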

[1] = tested on: Cryptococcus gattii species complex; experiment: Antifungal activity against Cryptococcus gattii assessed as total growth inhibition by micro-broth dilution method; type: functional, Cryptococcus bacillisporus; summary of the method: as §1
Aspergillus fumigatus = experiment: Antifungal activity against Aspergillus fumigatus assessed as total growth inhibition by micro-broth dilution method; type: functional; summary of the method: as §1
Exophiala dermatitidis = experiment: Antifungal activity against Exophiala dermatitidis assessed as total growth inhibition by micro-broth dilution method; type: functional; summary of the method: as §1

SMILES	MIC (Candida albicans) [µg/mL]	MIC [1] [µg/mL]	MIC (Aspergillus fumigatus) [µg/mL]	MIC (Exophiala dermatitidis) [µg/mL]
O/N=C1\c2ccccc2OCC1n1ccnc1 (stereo unspecified)	> 64	> 64	> 64	> 128
O=[N+]([O-])O.c1ccc(OCCO/N=C2\c3ccccc3OCC2n2ccnc2)cc1 (racemic)	> 64	2	32	128
Clc1ccc(OCCO/N=C2\c3ccccc3OCC2n2ccnc2)cc1.O=[N+]([O-])O (racemic)	> 64	4	64	64
Clc1cccc(OCCO/N=C2\c3ccccc3OCC2n2ccnc2)c1.O=[N+]([O-])O (racemic)	> 64	0.5	32	64
Fc1ccc(OCCO/N=C2\c3ccccc3OCC2n2ccnc2)cc1.O=[N+]([O-])O (racemic)	> 64	4	64	128
Fc1cccc(OCCO/N=C2\c3ccccc3OCC2n2ccnc2)c1.O=[N+]([O-])O (racemic)	> 64	2	64	64
Clc1ccc(OCCO/N=C2\c3ccccc3OCC2n2ccnc2)c(Cl)c1.O=[N+]([O-])O (racemic)	> 64	2	64	128
OC(Cn1cncn1)(Cn1cncn1)c1ccc(F)cc1F [FLUCONAZOLE]	2	> 64	> 64	> 64
CCC(C)n1ncn(-c2ccc(N3CCN(c4ccc(OCC5COC(Cn6cncn6)(c6ccc(Cl)cc6Cl)O5)cc4)CC3)cc2)c1=O (stereo unspecified) [ITRACONAZOLE]	0.25	0.5	4	0.5
